According to ChEMBL document CHEMBL3817843, “Understanding Oxadiazolothiazinone Biological Properties: Negative Inotropic Activity versus Cytochrome P450-Mediated Metabolism” (J Med Chem, 2016):

Experiments:
Left cardiac atrium [1] = experiment: Negative inotropic activity in potassium depolarized guinea pig left atrium assessed as reduction in developed tension at 10^-4 M after 30 mins; format: functional, Cavia porcellus; set-up: scale not given: the % may be the effect or the level left
Left cardiac atrium [2] = experiment: Negative inotropic activity in potassium depolarized guinea pig left atrium assessed as reduction in developed tension after 30 mins; format: functional; settings: Cavia porcellus, 0.5 h
Procedure, shortened: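 Guinea pig left atria electrically driven at 1 Hz. EC50 taken from log concentration−response curves by Litchfield and Wilcoxon probit analysis, n = 6−7. Not calculated when the maximum effect was below 50%.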

Right cardiac atrium [3] = experiment: Negative chronotropic activity in potassium depolarized guinea pig right atrium assessed as reduction in atrial rate at 10^-4 M after 30 mins; format: functional, Cavia porcellus; set-up: scale not given: the % may be the effect or the level left
Aorta [4] = experiment: Vasorelaxant activity in potassium depolarized guinea pig aorta assessed as inhibition of calcium-induced contraction at 10^-4 M after 30 mins; format: functional, Cavia porcellus; set-up: scale not given: the % may be the effect or the level left
Procedure, shortened: (§1)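 Guinea pig aortic strips depolarized with K+ (80 mM). Calcium-induced contraction measured; inhibition expressed as percent change from control, n = 3−5.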

Left cardiac atrium [5] = experiment: Negative inotropic activity in potassium depolarized guinea pig left atrium assessed as reduction in developed tension at 50 uM after 30 mins; format: functional, Cavia porcellus; set-up: scale not given: the % may be the effect or the level left
Cytochrome P450 3A4 [6] = biological target: T1, Cytochrome P450 3A4 (Homo sapiens, UniProt P08684); experiment: Inhibition of CYP3A4 in human liver microsomes using midazolam as substrate after 4 mins by LC-MS analysis
T1 sequence (P08684 whole entry): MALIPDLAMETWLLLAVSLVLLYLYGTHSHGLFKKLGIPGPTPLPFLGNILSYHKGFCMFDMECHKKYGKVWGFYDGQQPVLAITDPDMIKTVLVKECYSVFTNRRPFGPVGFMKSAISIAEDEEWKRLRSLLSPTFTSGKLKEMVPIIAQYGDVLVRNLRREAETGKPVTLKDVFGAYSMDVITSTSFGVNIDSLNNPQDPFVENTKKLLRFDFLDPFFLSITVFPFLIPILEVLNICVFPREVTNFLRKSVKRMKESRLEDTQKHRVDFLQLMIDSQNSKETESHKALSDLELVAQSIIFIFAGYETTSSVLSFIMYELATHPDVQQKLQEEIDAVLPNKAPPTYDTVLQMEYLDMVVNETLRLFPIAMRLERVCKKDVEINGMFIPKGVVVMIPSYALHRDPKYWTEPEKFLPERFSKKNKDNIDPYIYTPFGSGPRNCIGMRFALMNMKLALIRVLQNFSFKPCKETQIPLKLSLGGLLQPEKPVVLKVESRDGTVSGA

Cytochrome P450 2C19 = Cytochrome P450 2C19 (Homo sapiens, UniProt P33261); experiment: Inhibition of CYP2C19 in human liver microsomes using (S)-mephenytoin as substrate after 40 mins by LC-MS analysis
Cytochrome P450 2C19, sequence (P33261 whole entry): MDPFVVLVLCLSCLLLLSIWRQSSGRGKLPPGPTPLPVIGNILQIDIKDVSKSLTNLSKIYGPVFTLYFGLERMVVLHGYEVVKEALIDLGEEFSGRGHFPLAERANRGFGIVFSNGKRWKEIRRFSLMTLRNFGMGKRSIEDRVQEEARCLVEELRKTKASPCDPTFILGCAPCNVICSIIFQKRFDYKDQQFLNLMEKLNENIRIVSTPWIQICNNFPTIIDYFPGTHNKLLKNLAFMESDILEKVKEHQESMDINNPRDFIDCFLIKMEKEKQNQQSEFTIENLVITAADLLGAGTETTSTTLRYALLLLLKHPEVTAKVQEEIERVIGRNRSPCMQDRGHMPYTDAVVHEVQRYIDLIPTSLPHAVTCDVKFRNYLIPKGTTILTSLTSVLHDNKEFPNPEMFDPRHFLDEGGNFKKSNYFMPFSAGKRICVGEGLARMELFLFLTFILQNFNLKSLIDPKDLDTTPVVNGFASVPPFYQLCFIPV

Cytochrome P450 2D6 = Cytochrome P450 2D6 (Homo sapiens, UniProt P10635); experiment: Inhibition of CYP2D6 in human liver microsomes using dextromethorphan as substrate after 10 mins by LC-MS analysis
Cytochrome P450 2D6, sequence (P10635 whole entry): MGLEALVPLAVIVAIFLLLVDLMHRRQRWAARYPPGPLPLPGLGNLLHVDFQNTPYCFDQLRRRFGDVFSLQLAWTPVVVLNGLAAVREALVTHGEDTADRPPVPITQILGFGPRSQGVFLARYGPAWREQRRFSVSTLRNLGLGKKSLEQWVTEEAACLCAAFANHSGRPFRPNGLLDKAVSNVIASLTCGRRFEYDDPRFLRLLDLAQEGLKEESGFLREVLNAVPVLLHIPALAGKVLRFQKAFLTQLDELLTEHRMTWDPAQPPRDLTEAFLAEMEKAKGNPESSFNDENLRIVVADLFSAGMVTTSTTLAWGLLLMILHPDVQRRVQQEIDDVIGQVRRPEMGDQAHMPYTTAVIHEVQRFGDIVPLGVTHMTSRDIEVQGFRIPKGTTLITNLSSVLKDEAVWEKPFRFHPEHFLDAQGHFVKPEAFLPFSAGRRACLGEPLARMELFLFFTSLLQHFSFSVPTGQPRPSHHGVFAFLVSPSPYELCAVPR

Liver microsome = experiment: Stability in human liver microsomes at 1 uM after 2 to 60 mins by LC-MS analysis in absence of NADPH
Cytochrome P450 1A2 = biological target: T2, Cytochrome P450 1A2 (Homo sapiens, UniProt P05177); experiment: Inhibition of CYP1A2 in human liver microsomes using phenacetin as substrate after 30 mins by LC-MS analysis
T2 sequence (P05177 whole entry): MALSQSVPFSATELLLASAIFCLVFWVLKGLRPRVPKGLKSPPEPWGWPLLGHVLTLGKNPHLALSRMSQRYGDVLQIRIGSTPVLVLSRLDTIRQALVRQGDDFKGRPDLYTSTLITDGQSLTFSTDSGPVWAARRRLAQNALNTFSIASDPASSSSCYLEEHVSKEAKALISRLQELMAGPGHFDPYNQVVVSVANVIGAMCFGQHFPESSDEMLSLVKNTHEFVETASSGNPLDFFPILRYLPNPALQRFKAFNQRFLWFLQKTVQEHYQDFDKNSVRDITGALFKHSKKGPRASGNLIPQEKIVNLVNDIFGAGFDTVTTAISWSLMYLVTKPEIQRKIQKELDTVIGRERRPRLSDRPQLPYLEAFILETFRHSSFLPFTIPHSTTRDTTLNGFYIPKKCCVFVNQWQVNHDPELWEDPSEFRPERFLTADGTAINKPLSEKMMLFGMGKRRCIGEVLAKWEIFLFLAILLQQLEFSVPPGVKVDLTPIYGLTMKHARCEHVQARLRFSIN

Cytochrome P450 2C9 = Cytochrome P450 2C9 (Homo sapiens, UniProt P11712); experiment: Inhibition of CYP2C9 in human liver microsomes using tolbutamide as substrate after 20 mins by LC-MS analysis
Cytochrome P450 2C9, sequence (P11712 whole entry): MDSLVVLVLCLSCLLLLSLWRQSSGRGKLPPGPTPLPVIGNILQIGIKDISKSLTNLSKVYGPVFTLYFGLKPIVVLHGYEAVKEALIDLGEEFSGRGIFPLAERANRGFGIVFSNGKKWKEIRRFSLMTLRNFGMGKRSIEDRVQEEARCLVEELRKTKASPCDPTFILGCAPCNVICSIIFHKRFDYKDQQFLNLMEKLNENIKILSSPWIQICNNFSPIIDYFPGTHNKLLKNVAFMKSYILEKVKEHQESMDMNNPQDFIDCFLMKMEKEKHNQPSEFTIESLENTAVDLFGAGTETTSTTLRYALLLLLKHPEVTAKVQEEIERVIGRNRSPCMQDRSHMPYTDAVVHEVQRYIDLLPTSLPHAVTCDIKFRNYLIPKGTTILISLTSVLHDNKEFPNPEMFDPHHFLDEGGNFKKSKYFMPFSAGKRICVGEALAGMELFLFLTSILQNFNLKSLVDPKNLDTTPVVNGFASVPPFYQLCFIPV

Cytochrome P450 3A4 [7] = biological target: T1, Cytochrome P450 3A4; experiment: Inhibition of CYP3A4 in human liver microsomes using testosterone as substrate after 5 mins by LC-MS analysis
[8] = Half life in human liver microsomes assessed as CYP-mediated compound degradation at 1 uM by LC-MS analysis
[9] = Relaxant activity in potassium depolarized guinea pig ileum longitudinal smooth muscle assessed as inhibition of calcium-induced contraction at 10^-4 M after 30 mins; format: functional, Cavia porcellus; set-up: scale not given: the % may be the effect or the level left
[10] = Relaxant activity in potassium depolarized guinea pig ileum longitudinal smooth muscle assessed as inhibition of calcium-induced contraction after 30 mins; format: functional, tissue-based; settings: Cavia porcellus, 0.5 h
in vitro = settings: human, liver microsomes
Left cardiac atrium [11] = experiment: Negative inotropic activity in potassium depolarized guinea pig left atrium assessed as reduction in developed tension at 10^-5 M after 30 mins; format: functional, Cavia porcellus; set-up: scale not given: the % may be the effect or the level left
Right cardiac atrium [12] = experiment: Negative chronotropic activity in potassium depolarized guinea pig right atrium assessed as reduction in atrial rate at 50 uM after 30 mins; format: functional, Cavia porcellus; set-up: scale not given: the % may be the effect or the level left
Aorta [13] = experiment: Vasorelaxant activity in potassium depolarized guinea pig aorta assessed as inhibition of calcium-induced contraction at 50 uM after 30 mins; format: functional, Cavia porcellus; set-up: scale not given: the % may be the effect or the level left; procedure, shortened: as §1
[14] = Relaxant activity in potassium depolarized guinea pig ileum longitudinal smooth muscle assessed as inhibition of calcium-induced contraction at 50 uM after 30 mins; format: functional, Cavia porcellus; set-up: scale not given: the % may be the effect or the level left
Right cardiac atrium [15] = experiment: Negative chronotropic activity in potassium depolarized guinea pig right atrium assessed as reduction in atrial rate at 10^-6 M after 30 mins; format: functional, Cavia porcellus; set-up: scale not given: the % may be the effect or the level left
Left cardiac atrium [16] = experiment: Negative inotropic activity in potassium depolarized guinea pig left atrium assessed as reduction in developed tension at 5 uM after 30 mins; format: functional, Cavia porcellus; set-up: scale not given: the % may be the effect or the level left

Row | SMILES | EC50 (Left cardiac atrium [2]) | Activity (Right cardiac atrium [3]) | Activity (Aorta [4]) | Activity (Left cardiac atrium [5]) | IC50 (Cytochrome P450 2C19) | IC50 (Cytochrome P450 2D6) | Stability (Liver microsome) | IC50 (Cytochrome P450 1A2) | IC50 (Cytochrome P450 2C9) | IC50 (Cytochrome P450 3A4 [7]) | IC50 [10] | Activity (Right cardiac atrium [12]) | also measured
1 | COc1ccc(C2(OCC3CCCCC3)SC=C(C)n3c2noc3=O)cc1 (centres undefined) | 0.66 µM | 3% | 21% |  |  |  |  |  |  |  |  |  | Activity (Left cardiac atrium [1]): 80%
2 | O=c1onc2n1-c1ccccc1SC2(OCC1CCCCC1)c1ccccc1 (centres undefined) | 0.28 µM | 6% | 3% | 86% |  |  |  |  |  |  |  |  | 
3 | O=c1onc2n1-c1ccccc1SC2(OCC(F)(F)F)c1ccc(Br)cc1 (centres undefined) |  |  |  |  | 10.8 µM | > 20 µM | Stable | > 20 µM | > 20 µM | > 20 µM |  |  | IC50 (Cytochrome P450 3A4 [6]): > 20 µM
4 | COc1ccc(C2(OCC(F)(F)F)Sc3ccccc3-n3c2noc3=O)cc1 (centres undefined) | 0.095 µM | 19% | 6% |  | 17 µM | > 20 µM | Stable | > 20 µM | > 20 µM | > 20 µM | 10.3 µM |  | IC50 (Cytochrome P450 3A4 [6]): > 20 µM; half-life at 1 µM [8]: 23 min; Activity (Left cardiac atrium [1]): 82%; Activity [9]: 66%; microsomal CLint at 1 µM (in vitro): 76 µL/min/mg
5 | COc1ccc(C2(OC(C)C)SC=C(C)n3c2noc3=O)cc1 (centres undefined) | 0.43 µM |  | 11% |  |  |  |  |  |  |  |  | 14% | Activity (Left cardiac atrium [11]): 69%
6 | O=c1onc2n1-c1ccccc1SC2(O)c1ccccc1 (centres undefined) | 1.29 µM |  | 21% | 97% |  |  |  |  |  |  |  | 10% | 
7 | CC1=CSC(OCC(F)(F)F)(c2ccc(Br)cc2)c2noc(=O)n21 (centres undefined) |  |  |  |  | 1 µM | 7.1 µM | Stable | 5 µM | 6.6 µM | > 20 µM |  |  | IC50 (Cytochrome P450 3A4 [6]): > 20 µM; half-life at 1 µM [8]: > 250 min; microsomal CLint at 1 µM (in vitro): < 7 µL/min/mg
8 | COc1cccc(C2(O)SC=C(C)n3c2noc3=O)c1 (centres undefined) | 0.49 µM |  |  | 86% |  |  |  |  |  |  |  | 16% | Activity (Aorta [13]): 10%
9 | O=c1onc2n1C=CSC2(O)c1ccccc1 (centres undefined) |  |  |  | 74% |  |  |  |  |  |  |  | 14% | Activity (Aorta [13]): 11%
10 | CC1=CSC(OCC2CCCCC2)(c2ccccc2)c2noc(=O)n21 (centres undefined) | 0.87 µM | 2% | 14% |  |  |  |  |  |  |  |  |  | Activity (Left cardiac atrium [1]): 56%
11 | COc1cccc(C2(OCC(F)(F)F)SC=C(C)n3c2noc3=O)c1 (centres undefined) | 0.32 µM | 9% | 40% |  |  |  |  |  |  |  | 12.4 µM |  | Activity (Left cardiac atrium [11]): 72%; Activity [9]: 95%
12 | COc1cccc(C2(OC(C)C)SC=C(C)n3c2noc3=O)c1 (centres undefined) | 0.064 µM |  | 36% | 84% |  |  |  |  |  |  | 3.53 µM | 2% | Activity [14]: 98%
13 | CC(C)OC1(c2ccccc2)Sc2ccccc2-n2c1noc2=O (centres undefined) | 0.41 µM | 13% | 7% | 69% |  |  |  |  |  |  |  |  | 
14 | COc1ccc(C2(O)SC=C(C)n3c2noc3=O)cc1 (centres undefined) | 0.52 µM |  |  | 76% |  |  |  |  |  |  |  | 12% | Activity (Aorta [13]): 18%
15 | CC1=CSC(OC(C)C)(c2ccccc2)c2noc(=O)n21 (centres undefined) | 1.19 µM |  | 39% |  |  |  |  |  |  |  | 4.82 µM |  | Activity (Left cardiac atrium [1]): 82%; Activity (Right cardiac atrium [15]): 25%; Activity [14]: 97%
16 | CCOC1(c2ccc(OC)cc2)Sc2ccccc2-n2c1noc2=O (centres undefined) | 0.23 µM | 19% | 11% |  | 3.6 µM | > 20 µM | Stable | > 20 µM | 11.8 µM | > 20 µM |  |  | IC50 (Cytochrome P450 3A4 [6]): > 20 µM; half-life at 1 µM [8]: 13 min; Activity (Left cardiac atrium [11]): 73%; microsomal CLint at 1 µM (in vitro): 135 µL/min/mg
17 | CCOC1(c2ccccc2)SC=C(C)n2c1noc2=O (centres undefined) | 0.22 µM |  | 32% |  | 4.8 µM | 16.9 µM | Stable | > 20 µM | > 20 µM | 19.1 µM | 11.6 µM |  | IC50 (Cytochrome P450 3A4 [6]): > 20 µM; half-life at 1 µM [8]: 20 min; Activity (Left cardiac atrium [11]): 86%; Activity (Right cardiac atrium [15]): 11%; Activity [14]: 89%; microsomal CLint at 1 µM (in vitro): 86 µL/min/mg
18 | COc1cccc(C2(OCC3CCCCC3)SC=C(C)n3c2noc3=O)c1 (centres undefined) | 0.65 µM |  | 20% | 83% |  |  |  |  |  |  |  | 4% | 
19 | O=c1onc2n1-c1ccccc1SC2(OCC(F)(F)F)c1ccccc1 (centres undefined) | 0.39 µM | 13% | 6% | 75% |  |  |  |  |  |  | 14.5 µM |  | Activity [9]: 75%
20 | CCOC1(c2ccccc2)Sc2ccccc2-n2c1noc2=O (centres undefined) | 0.21 µM |  | 14% |  | 6.1 µM | > 20 µM | Stable | > 20 µM | 19 µM | > 20 µM |  | 7% | Activity (Left cardiac atrium [11]): 88%
21 | COc1ccccc1C1(OCC2CCCCC2)SC=C(C)n2c1noc2=O (centres undefined) | 0.48 µM |  | 17% | 89% |  |  |  |  |  |  |  | 22% | 
22 | CC1=CSC(OCC(F)(F)F)(c2ccccc2)c2noc(=O)n21 (centres undefined) | 0.14 µM | 6% | 28% |  | 2.4 µM | 16.5 µM | Stable | > 20 µM | 18.4 µM | > 20 µM | 9.82 µM |  | IC50 (Cytochrome P450 3A4 [6]): > 20 µM; Activity (Left cardiac atrium [16]): 79%; Activity [9]: 95%
